Source: ChEMBL document CHEMBL3124926, “Identification of highly efficacious glucocorticoid receptor agonists with a potential for reduced clinical bone side effects” (J Med Chem, 2014)

What was measured:
[1] = target: T1, Mineralocorticoid receptor (Homo sapiens, UniProt P08235); test: Competitive binding affinity to mineralocorticoid receptor (unknown origin) expressed in baculovirus-infected cell system after 1 hr by fluorescence polarization assay in presence of tetramethylrhodamine-labeled dexamethasone
T1 sequence (P08235 whole entry): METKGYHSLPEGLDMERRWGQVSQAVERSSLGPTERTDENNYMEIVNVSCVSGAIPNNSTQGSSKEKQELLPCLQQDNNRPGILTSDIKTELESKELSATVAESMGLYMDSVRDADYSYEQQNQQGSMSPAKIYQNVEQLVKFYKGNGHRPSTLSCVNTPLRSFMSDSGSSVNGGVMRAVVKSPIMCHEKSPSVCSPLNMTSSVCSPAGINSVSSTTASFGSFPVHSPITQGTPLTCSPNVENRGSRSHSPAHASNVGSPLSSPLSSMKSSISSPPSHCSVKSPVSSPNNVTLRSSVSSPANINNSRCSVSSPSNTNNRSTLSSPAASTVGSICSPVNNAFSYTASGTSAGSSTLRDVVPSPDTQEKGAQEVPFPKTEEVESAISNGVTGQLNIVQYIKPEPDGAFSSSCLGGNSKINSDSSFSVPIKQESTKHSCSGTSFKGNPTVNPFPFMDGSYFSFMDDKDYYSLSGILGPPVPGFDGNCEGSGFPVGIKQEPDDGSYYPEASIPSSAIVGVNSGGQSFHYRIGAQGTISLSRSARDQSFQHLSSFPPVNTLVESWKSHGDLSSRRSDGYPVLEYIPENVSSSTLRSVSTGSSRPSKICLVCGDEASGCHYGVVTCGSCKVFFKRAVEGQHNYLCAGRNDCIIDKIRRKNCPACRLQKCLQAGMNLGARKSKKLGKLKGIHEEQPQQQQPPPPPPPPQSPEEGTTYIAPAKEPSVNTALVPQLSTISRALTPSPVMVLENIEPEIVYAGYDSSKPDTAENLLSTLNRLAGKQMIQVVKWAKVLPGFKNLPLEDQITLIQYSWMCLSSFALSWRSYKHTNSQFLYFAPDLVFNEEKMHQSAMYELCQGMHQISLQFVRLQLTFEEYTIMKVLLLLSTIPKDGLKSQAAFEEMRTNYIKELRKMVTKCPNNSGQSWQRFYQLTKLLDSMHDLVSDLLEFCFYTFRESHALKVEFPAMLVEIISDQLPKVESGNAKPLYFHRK
Summary of the method: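 Lysates of baculovirus-infected insect cells co-expressing receptor with HSP-70, HSP-90 and p23 (GR diluted 300-fold, MR 17-fold). Probe 5 nM tetramethylrhodamine-dexamethasone in TES/KCl/molybdate/EDTA/CHAPS/glycerol/DTT buffer, pH 7.4, 1% DMSO. 1 h at room temperature in the dark; fluorescence polarization read (ex 550/em 580 nm). Background set with 2 μM dexamethasone. IC50 from duplicate 11-point curves, four-parameter fit, mean of at least two determinations.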

[2] = target: T2, Glucocorticoid receptor (Homo sapiens) (UniProt P04150); test: Agonist activity at glucocorticoid receptor in human […] cells assessed as suppression of vitamin D-induced osteocalcin production at 2 uM after 48 hrs by Gla-type osteocalcin ELISA relative to dexomethasone; assay type: cell-based
T2 sequence (whole entry): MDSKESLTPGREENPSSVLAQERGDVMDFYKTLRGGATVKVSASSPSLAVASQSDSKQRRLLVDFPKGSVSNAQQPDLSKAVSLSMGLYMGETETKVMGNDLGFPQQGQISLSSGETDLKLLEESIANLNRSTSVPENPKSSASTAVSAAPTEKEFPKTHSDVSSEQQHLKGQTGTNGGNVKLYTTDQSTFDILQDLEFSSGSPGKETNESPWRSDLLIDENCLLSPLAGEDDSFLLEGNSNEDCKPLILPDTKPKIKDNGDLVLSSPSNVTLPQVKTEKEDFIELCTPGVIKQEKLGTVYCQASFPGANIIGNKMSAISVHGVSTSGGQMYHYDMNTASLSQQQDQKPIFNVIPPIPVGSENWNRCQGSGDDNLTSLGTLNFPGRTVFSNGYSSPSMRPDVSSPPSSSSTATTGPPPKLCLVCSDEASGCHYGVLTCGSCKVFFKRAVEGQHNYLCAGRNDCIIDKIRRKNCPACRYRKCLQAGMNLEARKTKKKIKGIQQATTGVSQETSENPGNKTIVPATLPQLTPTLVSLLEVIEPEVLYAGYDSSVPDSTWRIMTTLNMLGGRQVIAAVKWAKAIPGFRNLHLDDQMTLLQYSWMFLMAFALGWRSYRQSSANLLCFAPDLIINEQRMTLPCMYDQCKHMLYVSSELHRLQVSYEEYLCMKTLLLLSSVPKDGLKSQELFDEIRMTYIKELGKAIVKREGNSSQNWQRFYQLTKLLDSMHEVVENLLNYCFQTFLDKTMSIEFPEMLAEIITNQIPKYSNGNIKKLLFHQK
Summary of the method: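 MG-63 human osteosarcoma cells plated at 20000/well in DMEM/F-12 with 1% charcoal-filtered FBS and 10 μg/mL vitamin C. Medium refreshed next day, then vitamin D (10 nM final) added with compound (2 × 10−6 to 10−10 M), duplicates. Incubated 48 h at 37 °C; supernatant osteocalcin measured by Gla-type ELISA. Vitamin D-only wells = 100%. Max efficacy at 2 μM is relative to dexamethasone (100%).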

Row | Compound | IC50 [1] [nM] | Emax [2] [%]
1 | CC(C)(CC(O)(Cc1cc2ncncc2[nH]1)C(F)(F)F)c1ccc(F)cc1O (racemic) | 1200 | 28
2 | Cc1ccc(F)cc1C(C)(C)CC(O)(Cc1cc2nc(-c3cccnc3)ncc2[nH]1)C(F)(F)F (racemic) | > 2000 | 74
3 | Cc1ccc(F)cc1C(C)(C)CC(O)(Cc1cc2nc(-c3ccccc3)ncc2[nH]1)C(F)(F)F (racemic) | 1900 | 72
4 | Cc1ccc(F)cc1C(C)(C)C[C@@](O)(Cc1cc2ncncc2[nH]1)C(F)(F)F | 475 | 32
5 | Cc1ccc(F)cc1C(C)(C)CC(O)(Cc1cc2nnccc2[nH]1)C(F)(F)F (racemic) | 615 | 45
6 | Cc1ccc(F)cc1C(C)(C)CC(O)(Cc1cc2nc(N3CCS(=O)(=O)CC3)ncc2[nH]1)C(F)(F)F (racemic) | > 2000 | 80

The remaining lines, values ahead:

Row | IC50 [1] [nM] | Emax [2] [%] | Compound
7 | 855 | 32 | Cc1ccc(F)cc1C(C)(C)CC(O)(Cc1cc2ncncc2[nH]1)C(F)(F)F (racemic)
8 | 340 | 35 | CC(C)(CC(O)(Cc1cc2ncncc2[nH]1)C(F)(F)F)c1cc(Cl)cc2c1OCC2 (racemic)
9 | > 2000 | 73 | Cc1ccc(F)cc1C(C)(C)CC(O)(Cc1cc2cc(-c3ccccc3)nnc2[nH]1)C(F)(F)F (racemic)
10 | 260 | 34 | Cc1ccc(F)cc1C(C)(C)C[C@@](O)(Cc1cc2nnccc2[nH]1)C(F)(F)F
